High-throughput results: PubChem BioAssay, SRMLSC
This excerpt belongs to a sample that is enriched for hits.
Yeast lifespan up – yeast lifespan extension | actives 0.68% (n = 130,000) | inhibition of the nicotinamide effect, % at 10 µM | S. cerevisiae growth with nicotinamide, OD615; deaD strain in restrictive glucose medium;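 active means inhibition above a set limit, placed 3 SD over the median of all compounds, cut at about 26% in these data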;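 further: 0% = nicotinamide-treated wells and 100% = cells grown without nicotinamide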
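Test system – modified budding yeast, DeaD strain · Compound – single dose 10 µM compound, 0.25% DMSO · Times – culture preincubation 4 h, compound exposure 48 h, both 30 °C · Detection – optical density (absorbance) at 615 nm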
PostGolgi yeast – growth inhibition of a yeast mutant, post-Golgi transport screen | AID 739 | post-Golgi transport phenotypic cell assay | actives 0.9% (n = 98,000) | inhibition, % at 10 µM;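 further: yeast cells grown in 1536-well plates; yeast grown about 18 h at 30C before absorbance read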
BB579 growth dn – yeast BB579 growth reduction in restrictive medium | actives 0.51% (n = 140,000) | AID 804 | inhibition, % at 10 µM | S. cerevisiae BB579 growth, OD615, 48 h;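 active means inhibition above a set limit, 3 SD over the mean compound inhibition, cut at about 44% in these data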
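Assay system – yeast BB579 (DeaD) · Dosing – single compound dose of 10 µM, 0.25% DMSO final · Detection – OD615 turbidity measurement · Buffer or medium – CSMM-D restrictive synthetic medium containing dextrose (glucose) · Benchmarks – positive control amphotericin B 10 µg/mL · Incubation – 48 h exposure, 30 °C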
PostGolgi ctrl – growth of the yeast control strain, post-Golgi counter-screen; efflux-deficient yeast background strain, growth absorbance A615, 16 h; inhibition, % at 10 µM; actives 5% (n = 98,000); AID 738
* hit, by the source's call; . = not tested or not shown. Unless noted, no stated cut-off is given here; in the data, active means inhibition above about 30%; inactive means the rest.

SMILES	Yeast lifespan up	PostGolgi yeast	BB579 growth dn	PostGolgi ctrl
CC1CC(C)CN(CC(C)(C)NS(=O)(=O)c2ccc(Cl)cc2)C1 (configuration not stated)	2	60*	-54	23
CCNC(=S)N/N=C/c1cn(Cc2ccc(F)cc2)c2ccccc12	-7	.	-16	.
Cc1cccc(-n2ncc3c(N4CCC(C)CC4)ncnc32)c1	-9	44*	-52	45*
Cc1nn(-c2ccccc2)c(N)c1C(c1ccccc1)c1c(C)nn(-c2ccccc2)c1N	6	.	-25	.
Cn1cccc1/C=N/n1c(-c2ccc(C(C)(C)C)cc2)n[nH]c1=S	-10	19	-4	37*
CCOC(=O)c1cc(C#N)c(Oc2ccc(F)cc2)nc1-c1ccccc1	-5	6	-56	37*
Cc1cccc(N2CCN(C(c3cccs3)c3nnnn3C(C)(C)C)CC2)c1C (configuration not stated)	-8	12	-7	40*
CCOc1ccc(OCC)c(NC(=O)CCn2cccc2)c1	-7	0	-25	9
CCOC(=O)c1cc2c(ccn2C)n1CC(=O)N1CCN(c2ccccc2OC)CC1	-11	32*	-8	-1
Cc1cccc(C)c1OCC(O)CNS(=O)(=O)c1ccccc1C(=O)N1CCCCC1 (configuration not stated)	.	.	-21	.
Cc1ccc(S(=O)(=O)N(C)c2ccc(OCC(=O)Nc3nc(-c4ccccc4)cs3)cc2)cc1	2	.	-21	.
COc1ccc(C(=O)OCCNC(=O)c2c(Cl)nc3ccccn23)cc1	-20	6	-51	36*
Cc1ccc2c(c1)C(c1ccc(F)cc1)N(C(=O)c1cc3ccccc3oc1=O)CC(=O)N2 (configuration not stated)	3	.	-22	.
COc1ccccc1-n1c(SCC(=O)Nc2ccccc2C)nc(O)cc1=O	-35	8	-41	37*
CCOC(=O)C(C)N1N=C(/C=C/c2ccc(C)cc2)CCC1=O (configuration not stated)	-17	1	-11	11
CC(C)(C)c1[nH]nc2c1C(Cc1ccccc1)C(C#N)=C(N)O2 (configuration not stated)	1	-7	-58	40*
Cc1ccc(-n2c(C)cc(C3N=C(N)Nc4nc5ccccc5n43)c2C)c(C)c1 (configuration not stated)	4	1	-26	46*
Cc1ccc(-c2csc(N(C)C(=O)c3c(C)nn(-c4ccccc4)c3Cl)n2)cc1	-5	13	-15	2
CCOC(=O)C(C)n1cnc2c(nnn2-c2cccc(Cl)c2)c1=O (configuration not stated)	-3	2	-43	9
COc1ccc(C(=O)/C=C/c2ccccc2C(F)(F)F)cc1	-13	4	-42	15
CCSc1nnc(NC(=O)C2(C)Cc3ccccc3C(=O)O2)s1 (configuration not stated)	37*	-4	-3	17
Cc1ccccc1N(CC(=O)N/N=C/c1ccc(Cl)cc1)C(=O)c1ccccc1	-16	8	-39	32*
CCN1CNC(=S)N(Cc2ccccc2)C1	-1	.	4	.
CC1(C)Cc2ccccc2-c2nc(NCCCO)n(-c3ccccc3)c(=O)c21	0	3	-38	13
COc1cc2c(C#N)c(N3CCCCC3)nc(N)c2c(N)n1	-13	-9	-14	18
SMILES	Yeast lifespan up	PostGolgi yeast	BB579 growth dn	PostGolgi ctrl
C=CCNc1nc2c(c(=O)[nH]c(=O)n2C)n1Cc1cccc(C)c1	-6	-3	-14	1
CCC(C(=O)c1ccc(O)cc1)c1ccccc1 (configuration not stated)	2	1	-34	36*
Cc1cc(N=Cc2c(O)ccc3cc(Br)ccc23)no1	21	.	41	.
C=CCSC1=C(C#N)C(c2ccc(C(C)C)cc2)CC(=O)N1 (configuration not stated)	3	-2	-66	38*
CCn1c(SCC(=O)Nc2cc3oc4ccccc4c3cc2OC)nnc1-c1cccs1	-10	0	-57	47*
Cc1cc(NS(=O)(=O)c2ccc(NC(=O)c3cc(-c4ccccc4Cl)nc4ccccc34)cc2)no1	0	.	-39	.
O=C1CC(N2C(=O)/C(=C/C=C/c3ccccc3)SC2=S)C(=O)N1c1ccccc1 (configuration not stated)	7	.	-27	.
O=C1CC(c2ccco2)CC(O)=C1C=NCCN1CCN(C(=O)Nc2ccc(Cl)cc2)CC1 (configuration not stated)	3	.	-22	.
N#CCCCN1C(=O)C(O)(CC(=O)c2ccc3c(c2)OCCO3)c2ccccc21 (configuration not stated)	2	-7	-34	-2
COc1ccc(/C=C(/C(=O)Nc2ccccc2C(=O)N2CCCC2)c2ccccc2)cc1	-10	2	-10	36*
O=[N+]([O-])c1ccc(Cl)cc1NCCCN1CCOCC1	2	.	-22	.
COc1ccc(OC)c(NC(=O)c2ccccc2SC)c1	-33	-1	-40	3
Cc1cc(C(=O)CSc2nc3ccccc3o2)c(C)n1C1CC1	-14	3	-19	23
Cc1cccc(NC(=O)c2cc(NC(=O)C3CCCCC3C(=O)O)ccc2N2CCCCC2)c1 (configuration not stated)	-2	-1	-55	23
